Screening results: PubChem BioAssay, several laboratories
An excerpt weighted towards active compounds, which were near 4.8% of everything screened.
pPAFAH FP inh: pPAFAH (human) enzyme inhibition. Q13093. recombinant pPAFAH, FP-rhodamine probe fluorescence polarization. AID 463082. inhibition, % at 3.39 µM. hit rate 1.5% among 330,000;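 active = inhibition above the mean inhibition across the screen plus 3 SD, cut at about 25% in these data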;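 note: inhibitors block binding of the rhodamine activity-based probe so polarization drops; 0% = enzyme with DMSO and 100% = wells lacking pPAFAH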
PAFAH2 FP inh: inhibitors of human PAFAH2 | Q99487 | recombinant PAFAH2, FP-rhodamine activity probe, fluorescence polarization | inhibition, % at 3.39 µM | hit rate 0.99% among 340,000 | AID 492956;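 active = inhibition above the mean over all tested compounds plus 3 SD, cut at about 30% in these data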;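 note: inhibitors block probe labeling of enzyme so polarization drops; 0% = enzyme with DMSO and 100% = wells lacking PAFAH2 protein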
GRIN3A LBD mod: modulates the human NR3A ligand-binding domain; NR3A LBD differential scanning fluorimetry, Tm shift; 0% = protein alone, 100% = glycine-bound protein; Tm shift relative to glycine control, % at 25 µM; hit rate 2.5% among 340,000; AID 1259313;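 active = melting temperature shift of at least 10% of the positive control shift, at one fixed dose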
UCH37 DUB inh: human UCH37 deubiquitinating enzyme inhibition; Q9Y5K5; purified proteasome/UCH37, Ub-AMC cleavage fluorescence; inhibition, % (concentration not given with the values); hit rate 0.33% among 330,000;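 active = mean inhibition over replicate wells above about 20%, limit read from the data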;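 note: 0% = compound-free wells with enzyme and 100% = wells lacking proteasome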
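Reagent: Ub-AMC substrate; assay system: Proteasome-associated human UCH37 deubiquitinase; controls: no-proteasome and no-compound wells; read-out: % inhibition of Ub-AMC cleavage fluorescence; timing: 30 min preincubation with enzyme, 25 min cleavage at room temperature; signal: AMC fluorescence from Ub-AMC cleavage, excitation 355 nm, emission 460 nm; buffer or medium: Tris-HCl pH 7.4 plus ovalbumin, ATP-MgCl2, DTT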
PAFAH1B2 inh: PAFAH1B2 (human) inhibition; P68402; recombinant PAFAH1B2, FP-rhodamine activity probe, fluorescence polarization; inhibition, % at 3.39 µM; hit rate 1.2% among 340,000; AID 492953;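 active = inhibition above the mean of all tested compounds plus 3 SD, cut at about 24% in these data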;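 note: 0% = enzyme with DMSO and 100% = wells lacking PAFAH1B2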
Target sequence (P68402 whole entry, looked up): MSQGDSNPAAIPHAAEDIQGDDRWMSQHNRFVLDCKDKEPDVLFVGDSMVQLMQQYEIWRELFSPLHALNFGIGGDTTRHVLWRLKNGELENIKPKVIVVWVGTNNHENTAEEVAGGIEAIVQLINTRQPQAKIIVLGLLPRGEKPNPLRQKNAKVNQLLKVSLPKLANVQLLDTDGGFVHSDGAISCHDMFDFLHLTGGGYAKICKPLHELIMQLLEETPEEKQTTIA
PAFAH1B3 FP inh: PAFAH1B3 (human) inhibition. AID 492972. inhibition, % at 3.39 µM. hit rate 0.28% among 340,000. recombinant PAFAH1B3, FP-rhodamine probe, fluorescence polarization. Q15102;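 active = inhibition above the screen-wide average of all tested compounds plus 3 SD, cut at about 25% in these data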;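 note: 0% = enzyme with DMSO only and 100% = wells lacking PAFAH1B3 protein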
Target sequence (Q15102 whole entry, looked up): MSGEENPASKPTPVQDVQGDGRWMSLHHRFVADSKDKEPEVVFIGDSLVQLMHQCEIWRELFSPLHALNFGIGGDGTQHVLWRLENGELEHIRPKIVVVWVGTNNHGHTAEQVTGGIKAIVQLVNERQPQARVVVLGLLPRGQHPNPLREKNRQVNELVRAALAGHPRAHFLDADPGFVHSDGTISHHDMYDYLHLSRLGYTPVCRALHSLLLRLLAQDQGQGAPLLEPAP
An asterisk follows results filed as active; x = no result shown.

SMILES | pPAFAH FP inh | PAFAH2 FP inh | GRIN3A LBD mod | UCH37 DUB inh | PAFAH1B2 inh | PAFAH1B3 FP inh
COCCNC(=O)CSc1cc(-c2ccccc2)c2ccc(OC)cc2n1 | 29.6* | 1.4 | -6.6 | -7.5 | 0.6 | 5.9
CSCCC(NC(=O)c1ccco1)C(=O)NCCc1ccc(Cl)cc1 (centres undefined) | 5.9 | 2.4 | 1.8 | 3.6 | 28.1* | 9.6
Cn1cccc1C=NNC(=O)c1cncc(Br)c1 | x | x | x | 11.7 | x | x
Cc1ccccc1OCCn1cc(C(=O)O)c2ccccc21 | 4.6 | 3.3 | 2.4 | 1.6 | 24.4* | 9.8
C=CCN1C(=O)/C(=C2/Sc3ccccc3N2CC)SC1=S | 11.3 | 1.2 | -6.1 | 3.0 | 2.8 | 0.7
O=C(NN=C/C=C\c1ccco1)c1ccccn1 | x | x | x | 10.7 | x | x
O=S(=O)(c1cccc(-c2nc3n(n2)Cc2ccccc2-3)c1)N1CCCCC1 | -1.2 | 18.0 | -13.8 | 1.1 | 6.5 | 6.3
O=C(NN=Cc1sc(N2CCOCC2)nc1-c1ccccc1)c1ccc(O)cc1 | x | x | x | -26.7 | x | x
COc1cccc(-c2coc3c(C)c4oc(=O)c(CCC(=O)O)c(C)c4cc23)c1 | 24.9* | 9.5 | x | -17.1 | 5.6 | 0.9
O=C(NN=Cc1c(Cl)nc2ccccn2c1=O)c1cccnc1 | x | x | x | -12.8 | x | x
Cc1onc(-c2ccccc2)c1-c1nnc(COC(=O)c2ccc(O)cc2)o1 | x | 2.9 | 10.1* | 5.7 | 6.0 | 4.5
CN(C)/C=C1\C=C2C(=O)c3ccccc3N2C1=O | 2.4 | 36.1* | -437.0 | x | 28.0* | 29.5*
N/C(Cc1ccc(Cl)cc1Cl)=N\OC(=O)Cc1ccccc1 | 6.7 | -0.1 | -1.0 | 2.0 | 17.1 | -1.2
O=C(Cn1cnc2ccccc21)NN=Cc1ccco1 | x | x | x | 0.4 | x | x
COC(=O)c1cc(S(=O)(=O)NCCc2ccc(Cl)cc2)c[nH]1 | 10.8 | 3.1 | 2.1 | 6.6 | 26.5* | 2.3
CC(C)Oc1ccccc1-c1cc(C(=O)NN=Cc2cccnc2)c2ccccc2n1 | x | x | x | 1.0 | x | x
O=C(NNc1nc2ccccc2s1)Nc1ccc(Cl)c(Cl)c1 | -1.4 | 1.1 | 15.9* | x | -1.0 | 0.2
CN1C/C(=C/c2cccnc2)C(=O)/C(=C/c2cccnc2)C1 | 5.3 | 1.3 | 20.3* | 6.6 | 1.4 | -2.6
O=C(NN=Cc1cccnc1)c1ccc(F)cc1 | x | x | x | 2.4 | x | x
COc1ccccc1C=NNc1ccccc1[N+](=O)[O-] | x | x | x | 8.0 | x | x
CCOC(=O)C1CCCN(C(=O)COc2ccc(C(=O)c3ccc(F)cc3)cc2)C1 (centres undefined) | 5.2 | 9.2 | 1.2 | 4.6 | 0.4 | 12.4
CCNc1nc(SCCOc2ccc(C)cc2)nc(N(C)C)n1 | 8.0 | -5.0 | 5.1 | 3.5 | 5.7 | 1.3
O=C(NN=Cc1cccnc1)c1ccccc1Cl | x | x | x | 0.9 | x | x
COc1ccc(-c2c3c(=O)n(C)c(=O)n(C)c3cn2C2CCCCC2)cc1 | 25.1* | 8.7 | -0.7 | -18.1 | 4.7 | 10.3
CC(=NOCC(=O)OCC(=O)NCc1ccccc1)c1ccc2c(c1)OCO2 | x | x | x | 1.8 | x | x
SMILES | pPAFAH FP inh | PAFAH2 FP inh | GRIN3A LBD mod | UCH37 DUB inh | PAFAH1B2 inh | PAFAH1B3 FP inh
Oc1ccc(Br)cc1C=Nn1cnc2ccccc21 | x | x | x | -2.5 | x | x
Cc1ccc(NC(=O)CSc2nnc3c(n2)[nH]c2ccccc23)cc1 | -3.9 | -4.8 | -18.4 | -0.3 | 4.2 | 3.8
C/C(=N\NC(=O)c1c[nH]c2ccccc12)c1ccc(C)s1 | 1.2 | -2.1 | 15.4* | x | -5.4 | 8.1
COc1ccc(CN2CC(COCc3ccccc3)Oc3ccccc3S2(=O)=O)cc1 (centres undefined) | 5.1 | 3.8 | 1.2 | 4.5 | 5.4 | 7.5
CCCCC[C@@H]1C=C(C(=O)O)[C@H](c2ccc(F)cc2)N1S(=O)(=O)c1ccc(C)cc1 | -1.3 | 14.6 | 0.7 | 0.4 | 25.4* | 6.3
Cc1nn(Cc2ccccc2)c(Cl)c1C=NNC(=O)c1cccnc1 | x | x | x | 2.6 | x | x
Cc1cc(C)cc(NS(=O)(=O)c2ccc(NC(=O)c3ccccc3C(=O)O)cc2)c1 | 8.9 | x | -0.6 | 0.3 | x | x
C(CCc1ccccc1)=Nn1cnnc1 | x | x | x | 3.7 | x | x
c1cncc(-c2cn(C[C@H]3CC[C@@H]([C@@H]4CC[C@H](Cn5cc(-c6cccnc6)nn5)O4)O3)nn2)c1 | 1.3 | -2.4 | -0.6 | 24.8* | 5.8 | -3.2
O=C(Nc1ccccc1C(=O)O)c1ccc(NC(=O)C2CC2)cc1 | -2.4 | -6.3 | -5.5 | 2.6 | 2.9 | 2.7
COc1ccc(C(=O)ON=C(N)Cc2ccc(Cl)cc2)cc1OC | x | x | x | -0.8 | x | x
CC1=NN(c2cccc(F)c2)C(=O)/C1=C/c1ccc(N(C)C)cc1 | 7.7 | 1.2 | 1.4 | 1.8 | -2.3 | 15.8
Cc1c(Cl)cnc(NC(=O)COC(=O)c2ccc([N+](=O)[O-])s2)c1Cl | 20.0 | 47.0* | -0.8 | 12.9 | 16.3 | 33.2*
Cc1ccc(NS(=O)(=O)c2ccc3c(c2)C(=O)c2ccccc2C3=O)c(C)c1 | 32.0* | 10.7 | 4.1 | -2.9 | 2.4 | 12.1
CCN(CC)S(=O)(=O)N1CCC(C(=O)NCC2COc3ccccc3O2)CC1 (centres undefined) | 5.2 | -2.1 | -3.4 | 3.1 | 3.7 | 3.5
CCOc1ccc(C(Nc2ccc(C)cc2)P2(=O)OCCC(C)O2)cc1 (centres undefined) | 1.2 | -2.5 | -0.7 | 29.8* | 2.7 | 2.9
Cc1nc(NC(=O)c2csc3ccccc23)sc1C | -12.1 | -3.5 | 28.1* | -1.8 | -4.0 | 4.3
O=[N+]([O-])c1ccc(C=NN/C(=N/c2ccccn2)c2ccccn2)cc1 | x | x | x | 10.1 | x | x
CCCOc1ccc(C=NNC(=O)C(=O)Nc2ccccn2)cc1 | x | x | x | 4.9 | x | x
CNC(=S)NN=Cc1ccc(-c2cccc(C(=O)O)c2)o1 | x | x | x | 0.4 | x | x
CC(/C=C/c1ccco1)=NNC(=O)CNc1ccc2ccccc2c1 | x | x | x | 5.8 | x | x
CC(C)(C)c1ccc(-c2nn(CCC#N)cc2C=NO)cc1 | x | x | x | 2.4 | x | x
Cc1ccc(NC(=O)COC(=O)Cc2c[nH]c3ccccc23)cc1C | 13.3 | 14.3 | 1.8 | 4.0 | 6.5 | 6.8
CCN(CC)S(=O)(=O)c1ccc(NC(=O)Nc2cccc(C(F)(F)F)c2)cc1 | -71.3 | -95.9 | 30.6* | -0.1 | -57.9 | -106.0
O=C1CNC(=O)/C1=C\N1CCCCC1 | 0.0 | 7.6 | 0.8 | 5.0 | 3.9 | 2.8
O=C1CC(=C2c3ccccc3-c3ccccc32)C(=O)N1CCN1CCN(c2cccc(Cl)c2)CC1 | 26.4* | -5.9 | 0.8 | 9.0 | -2.2 | 0.6
COc1ccc(C=NNC(=O)c2cccc(Br)c2)cc1CN1CCOCC1 | x | x | x | 6.0 | x | x
COc1ccc(NC(=O)CC2C(=O)N(c3cccc(OC)c3)C(=O)N2C(C)C)cc1 (centres undefined) | 3.0 | -2.8 | 5.4 | 3.2 | 2.9 | -2.3
CCC(C(=O)O)n1c(C(F)(F)F)nc2ccccc21 (centres undefined) | 4.5 | -3.1 | 11.7* | 1.1 | 7.3 | 8.0
COc1ccc(CCNS(=O)(=O)c2cccc(S(=O)(=O)N3CCCC3)c2)cc1OC | x | 2.4 | 14.2* | -1.5 | 1.3 | 1.6
